Measured values taken from ChEMBL document CHEMBL4130355, “Development of a series of novel 4-anlinoquinazoline derivatives possessing quinazoline skeleton: Design, synthesis, EGFR kinase inhibitory efficacy, and evaluation of anticancer activities in vitro” (Eur J Med Chem, 2017).
Active and inactive are the calls of the source. The calls are words filed in the database; no cut-off is given here.

Key:
HepG2 [1] = test: Antiproliferative activity against human HepG2 cells at 100 uM after 24 hrs by MTT assay realtive to control; assay type: functional
In short: (§1)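 MTT assay in triplicate wells. Cells (2 × 10^3/well) were attached 24 h, then treated at 0.1, 1, 10, 50 or 100 µM for 24, 48 or 72 h. MTT added for 4 h, SDS solubilisation, absorbance at 570/650 nm. Inhibition = 1 − (OD treated − blank)/(OD control − blank). Reported as mean ± SD of three independent experiments.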

HepG2 [2] = test: Induction of apoptosis in human HepG2 cells assessed as late apoptotic cells at 2.5 uM after 48 hrs by Annexin V-FITC/propidium iodide double staining-based flow cytometry (reference value: 4.3%); assay type: functional
HepG2 [3] = test: Antiproliferative activity against human HepG2 cells at 100 uM after 48 hrs by MTT assay realtive to control; assay type: functional; in short: as §1
HepG2 [4] = test: Induction of mitochondrial membrane potential loss in human HepG2 cells assessed as mitochondrial membrane potential levels at 2.5 uM after 48 hrs by rhodamine-123 dye based FACS analysis (reference value: 90.4%); assay type: functional
[5] = biological target: T1, Epidermal growth factor receptor (Homo sapiens, UniProt P00533); settings: HEK293, at 0.0001 µM
A549 [6] = test: Antiproliferative activity against human A549 cells at 50 uM after 24 hrs by MTT assay relative to control; assay type: functional; in short: as §1
HepG2 [7] = test: Cell cycle arrest in human HepG2 assessed as accumulation at G2/M phase at 2.5 uM after 48 hrs by propidium iodide-staining based flow cytometry (reference value: 9.13%); assay type: functional
In short: (§2)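 HepG2 cells at 5.0 × 10^5/well were grown 24 h, then treated at 0, 2.5, 5.0 or 10.0 µM for 48 h alongside medium-only wells. Cells fixed in 70% ice-cold ethanol for ≥24 h, treated with RNase A at 37 °C for 30 min, then stained with propidium iodide for 30 min at 4 °C in the dark. DNA content read by flow cytometry. Average of at least three experiments.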

A549 [8] = test: Antiproliferative activity against human A549 cells at 0.1 uM after 24 hrs by MTT assay relative to control; assay type: functional; in short: as §1
HepG2 [9] = test: Cytotoxicity against human HepG2 cells at 5 uM after 48 hrs by LDH release assay (reference value: 100%); assay type: functional
In short: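 HepG2 seeded at 1.0 × 10^5 cells/well, grown 24 h at 37 °C in 5% CO2, then dosed for 48 h. LDH in supernatant read on plate reader per kit. Maximal release (100% cytotoxicity) came from lysis with 2% (V/V) lysate for 1 h at 37 °C; medium-only cells served as natural release. Triplicate, three independent runs.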

HepG2 [10] = test: Induction of apoptosis in human HepG2 cells assessed as viable cells at 2.5 uM after 48 hrs by Annexin V-FITC/propidium iodide double staining-based flow cytometry (reference value: 86.4%); assay type: functional; settings: HepG2, 48 h, read-out: Activity
A549 [11] = test: Antiproliferative activity against human A549 cells after 48 hrs by MTT assay; assay type: functional, cell-based; settings: A549, 48 h
In short: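 MTT read-out. Cells seeded at 2 × 10^3/well, attached 24 h at 37 °C in 5% CO2, then exposed to 0.1–100 µM for 24, 48 or 72 h. MTT for 4 h, formazan dissolved in 10% SDS/NH4Cl for 10 h, absorbance at 570 nm corrected at 650 nm. % inhibition computed against untreated and blank wells. IC50 is the mean of at least three independent experiments.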

HepG2 [12] = test: Cell cycle arrest in human HepG2 assessed as accumulation at S phase at 5 uM after 48 hrs by propidium iodide-staining based flow cytometry (reference value: 21.46%); assay type: functional; in short: as §2
A549 [13] = test: Antiproliferative activity against human A549 cells at 10 uM after 48 hrs by MTT assay relative to control; assay type: functional; in short: as §1
A549 [14] = test: Antiproliferative activity against human A549 cells at 0.1 uM after 48 hrs by MTT assay relative to control; assay type: functional; in short: as §1
HepG2 [15] = test: Antiproliferative activity against human HepG2 cells at 50 uM after 48 hrs by MTT assay realtive to control; assay type: functional; in short: as §1
HepG2 [16] = test: Antiproliferative activity against human HepG2 cells at 50 uM after 24 hrs by MTT assay realtive to control; assay type: functional; in short: as §1
HepG2 [17] = test: Induction of apoptosis in human HepG2 cells assessed as budded nuclei formation at 2.5 to 20 uM after 48 hrs by Hoechst 33342/propidium iodide double staining based laser scanning confocal microscopy; assay type: functional, cell-based
In short: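 HepG2 plated at 5.0 × 10^4 cells/well in DMEM with 10% FBS, 24 h at 37 °C, then treated 48 h (2.5–20 µM). After two ice-cold PBS washes, cells were stained with Hoechst 33342/PI mixed 1:1 for 30 min at 37 °C in the dark, washed three times, and imaged by laser scanning confocal microscopy at 200×.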

HepG2 [18] = test: Induction of apoptosis in human HepG2 cells assessed as intracellular free Ca2+ levels after 48 hrs by FL1 channel/FACS analysis; assay type: functional, cell-based
In short: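 HepG2 seeded at 5.0 × 10^5 cells/mL, 24 h at 37 °C in 5% CO2, then treated 48 h (2.5–20 µM). Harvested cells were washed in ice-cold PBS and loaded with 4 µM Fluo-3/AM for 30 min. After trypsinizing, they were washed twice and resuspended in HEPES, and fluorescence was measured in the FL-1 channel by flow cytometry. Values are averages of at least three independent experiments.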

HepG2 [19] = test: Cell cycle arrest in human HepG2 assessed as accumulation at G2/M phase at 5 uM after 48 hrs by propidium iodide-staining based flow cytometry (reference value: 9.13%); assay type: functional; in short: as §2
[20] = biological target: T1, Epidermal growth factor receptor; settings: HEK293, at 1 µM
HepG2 [21] = test: Cytotoxicity against human HepG2 cells at 20 uM after 48 hrs by LDH release assay (reference value: 100%); assay type: functional
In short: (§3)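 LDH release. HepG2 cells at 1.0 × 10^5/well were incubated 24 h at 37 °C, then treated at 2.5–40 µM for 48 h. Cells lysed with 2% lysate for 1 h gave the full-release (100%) reference; medium-only cells were the low control. LDH in the supernatant was measured per kit. Triplicates, three independent repeats.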

HepG2 [22] = test: Cytotoxicity against human HepG2 cells at 2.5 uM after 48 hrs by LDH release assay (reference value: 100%); assay type: functional; in short: as §3
A549 [23] = test: Antiproliferative activity against human A549 cells at 1 uM after 72 hrs by MTT assay relative to control; assay type: functional; in short: as §1
HepG2 [24] = test: Induction of apoptosis in human HepG2 cells assessed as caspase-3 activity at 2.5 uM after 48 hrs by colorimetric assay relative to control; assay type: functional
In short: (§4)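 After 48 h treatment, HepG2 were rinsed in ice-cold PBS and lysed 1–1.5 h on ice in buffer with 1% DTT. Lysate was spun at 10,000×g for 1 min at 4 °C; supernatant protein was measured by Bradford. Supernatant was mixed with 2× reaction buffer (1% DTT) plus caspase-3 chromogenic peptide substrate, held 4 h at 37 °C, and read at 405 nm.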

HepG2 [25] = test: Induction of apoptosis in human HepG2 cells assessed as caspase-3 activity at 20 uM after 48 hrs by colorimetric assay relative to control; assay type: functional; in short: as §4

T1 sequence (P00533 whole entry): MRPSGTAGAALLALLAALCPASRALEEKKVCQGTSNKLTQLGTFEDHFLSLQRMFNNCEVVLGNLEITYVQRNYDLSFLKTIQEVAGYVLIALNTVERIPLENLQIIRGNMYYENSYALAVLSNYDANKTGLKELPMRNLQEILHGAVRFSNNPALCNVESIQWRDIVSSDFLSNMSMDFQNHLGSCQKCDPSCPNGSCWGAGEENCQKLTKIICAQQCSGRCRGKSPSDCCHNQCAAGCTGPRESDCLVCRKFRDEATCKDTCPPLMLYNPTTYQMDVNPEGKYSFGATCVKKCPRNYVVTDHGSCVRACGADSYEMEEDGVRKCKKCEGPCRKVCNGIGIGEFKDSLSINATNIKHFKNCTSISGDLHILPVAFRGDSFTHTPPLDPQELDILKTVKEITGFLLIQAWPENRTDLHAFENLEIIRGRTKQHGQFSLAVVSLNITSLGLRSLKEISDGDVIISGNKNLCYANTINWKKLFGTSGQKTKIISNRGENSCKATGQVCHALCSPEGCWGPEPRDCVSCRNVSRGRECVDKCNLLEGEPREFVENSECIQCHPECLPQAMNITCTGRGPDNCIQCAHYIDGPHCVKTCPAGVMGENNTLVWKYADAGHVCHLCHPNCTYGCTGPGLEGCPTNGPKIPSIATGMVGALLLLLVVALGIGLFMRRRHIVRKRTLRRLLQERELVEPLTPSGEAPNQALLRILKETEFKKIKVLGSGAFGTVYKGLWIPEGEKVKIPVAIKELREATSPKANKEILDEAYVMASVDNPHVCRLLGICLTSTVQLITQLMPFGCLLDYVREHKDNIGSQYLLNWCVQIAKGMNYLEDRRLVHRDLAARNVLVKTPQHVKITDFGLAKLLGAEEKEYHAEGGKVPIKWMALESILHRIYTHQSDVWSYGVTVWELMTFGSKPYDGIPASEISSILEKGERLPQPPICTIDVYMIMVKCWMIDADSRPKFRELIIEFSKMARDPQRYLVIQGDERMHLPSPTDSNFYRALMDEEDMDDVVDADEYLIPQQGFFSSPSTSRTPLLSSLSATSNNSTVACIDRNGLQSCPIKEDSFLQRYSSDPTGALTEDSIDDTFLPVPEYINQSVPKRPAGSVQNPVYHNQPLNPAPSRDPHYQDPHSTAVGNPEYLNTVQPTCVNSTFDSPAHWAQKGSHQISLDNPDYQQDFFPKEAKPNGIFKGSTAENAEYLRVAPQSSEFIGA

COc1cc2c(Nc3ccc(C#N)cc3)ncnc2cc1OCCCN1CCC(c2ccccc2)CC1
Activity (HepG2 [1]): 101% | Activity (HepG2 [2]): 3.8% | Activity (HepG2 [3]): 102% | Activity (HepG2 [4]): 88.3% | inhibition [5]: 39.1% | Activity (A549 [6]): 85.3% | Activity (HepG2 [7]): 10.49% | Activity (A549 [8]): 0.8% | Activity (HepG2 [9]): 50.11% | viability at 2.5 µM (HepG2 [10]): 47.5% | IC50 (A549 [11]): 20.6 µM | Activity (HepG2 [12]): 25.1% | Activity (A549 [13]): 13.5% | Activity (A549 [14]): 1.3% | Activity (HepG2 [15]): 108% | Activity (HepG2 [16]): 99.1% | Activity (HepG2 [17]): Active | Activity (HepG2 [18]): Dose-dependent effect | Activity (HepG2 [19]): 9.37% | inhibition [20]: 94.3% | Activity (HepG2 [21]): 52.94% | Activity (HepG2 [22]): 39.65% | Activity (A549 [23]): 1.5% | Activity (HepG2 [24]): 138% | Activity (HepG2 [25]): 196%
